Source: PubChem
Only some compounds are listed: those with a hit (about 1.8% of all), similar ones and a draw of the others.
hiPSC survival: hiPSC single-cell survival enhancement | ATPlite luminescence; 100% = ROCK inhibitor wells, 0% = DMSO | survival enhancement, % at 20 µM | actives 0.044% (n = 360,000) | AID 602274; in the data active = survival enhancement above about 18%;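 note: cells exposed to compounds for 16 hours before the ATP read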
Gli-Sufu antag: antagonists of Gli-Sufu signaling | Sufu-KO-LIGHT fibroblasts, Gli luciferase reporter luminescence | inhibition, % at 5 µM | actives 0.74% (n = 340,000) | AID 588413;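 active = inhibition above about 55%, limit read from the data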
TAG inh: triacylglycerol accumulation inhibition. H9c2 cells, Nile Red lipid (TAG) fluorescence; cells loaded with 200 µM oleic acid. inhibition, % at 12.5 µM. actives 0.66% (n = 230,000). AID 651582;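 active = pattern-corrected inhibition of lipid staining of at least 50% with the nuclear-stain viability signal not falling by more than 50%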
Jurkat NFkB inh: inhibitors of the PMA/ionomycin-induced NF-kB reporter in Jurkat cells. PMA/ionomycin-induced NF-kB luciferase reporter, luminescence. inhibition, % at 4 µM. actives 0.53% (n = 330,000); in the data active = inhibition above about 50%
697 NFkB inh: inhibitors of the PMA/ionomycin-induced NF-kB reporter in 697 B cells | actives 0.33% (n = 330,000) | inhibition, % at 4 µM | AID 435022 | 697 B-cell NF-kB luciferase reporter, 16 h; in the data active = inhibition above about 35%
Lipid droplet: hepatic lipid droplet formation modulation. AML12 mouse hepatocytes, oleate lipid droplets, BODIPY imaging. AID 1656. actives 0.4% (n = 240,000). inhibition, % at 6.5 µM;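 active = lipid droplet intensity inhibited by at least 50%, with more than 500 cells counted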
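Material – AML12 mouse liver cells · Also added – oleate loading, 100 µM · Compound dosing – 6.5 µM single-point dosing · Times – overnight treatment with compound plus oleate · Measured by – fluorescence imaging, 20x objective, two fields per well · Read-out – percent inhibition of filter-corrected integrated lipid droplet intensity per well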
697 NFkB conf: inhibitors of the PMA/ionomycin-induced NF-kB reporter in 697 B cells, retest; shares compounds with 697 NFkB inh; 697 B-cell NF-kB luciferase, 16 h; inhibition, % at 4 µM; actives 35% (n = 2,000); AID 449746; in the data active = inhibition mostly above about 28%, no sharp cut-off; inactive = mostly below about 22%
Gli-Sufu confirm: Gli-SUFU antagonism confirmation, single concentration | actives 40% (n = 2,500) | shares compounds with Gli-Sufu antag | Sufu-KO-LIGHT cells, Gli luciferase reporter, luminescence | AID 602428 | inhibition, % at 5 µM;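 active = mean inhibition at 5 µM reaching about 45%, limit read from the data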
Gli cytotox: cytotoxicity counter-screen for Gli-SUFU antagonists; shares compounds with Gli-Sufu antag; Sufu-KO-LIGHT cells cytotoxicity, ATP luminescence; cytotoxicity, % at 5 µM; actives 32% (n = 2,500);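 active = mean cytotoxicity at 5 µM above about 25%, limit read from the data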;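 note: cells exposed to compound overnight for roughly 16 to 18 hours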
Wnt3a counter: inhibits Wnt3a reporter, counter-screen for Gli-SUFU antagonists; shares compounds with Gli-Sufu antag; inhibition, % at 6.25 µM; actives 20% (n = 2,500); Wnt-LIGHT cells, Wnt3a-driven luciferase reporter, luminescence;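 active = mean inhibition above about 25%, limit read from the data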
A number is an active result; n = inactive; x = no result given.

SMILES	hiPSC survival	Gli-Sufu antag	TAG inh	Jurkat NFkB inh	697 NFkB inh	Lipid droplet	697 NFkB conf	Gli-Sufu confirm	Gli cytotox	Wnt3a counter
CCOc1ccc(-n2c(-c3ccccc3)c[n+]3c2CCCCC3)cc1	n	86	n	n	63	n	64	90	25	40
CC(C)(C)/C(O)=C(/C#N)c1nc2ccccc2[nH]1	n	n	x	n	n	n	x	x	x	x
O=c1c2ccccc2sc2ccc(C#CC3(O)CCCCC3)cc12	n	83	n	n	40	x	n	x	x	x
O=C(c1ccc2nc[nH]c2c1)N1CCc2ccccc2C1	n	n	n	n	n	n	x	x	x	x
Cc1ccc(N(C(=O)Cc2cccs2)C(C(=O)NC2CCCCC2)c2ccccn2)cc1C (stereo not drawn)	n	n	x	n	n	n	x	x	x	x
CC(C)(C)c1ccc(C(=O)NC(=S)Nc2ccc(N3CCOCC3)cc2)cc1	n	60	x	n	n	n	n	52	n	n
CCOc1ccc(NC(=O)CN(C)C(=O)C2CC2C)cc1OCC (stereo not drawn)	n	n	n	n	n	x	x	x	x	x
COc1cc(-c2nc3n(n2)C(c2ccc(F)cc2)C2=C(CCCC2=O)N3)cc(OC)c1OC (stereo not drawn)	n	n	x	n	37	x	33	x	x	x
O=C(CCCc1nc(-c2ccccc2Cl)no1)NC1CCCC1	n	64	x	n	74	n	78	57	n	93
Cc1ccc(S(=O)(=O)N2CCN(C(=O)c3ccc(N4CCCCC4)c([N+](=O)[O-])c3)CC2)cc1	n	n	n	n	n	n	x	x	x	x
Nc1ccc(-c2cc3ccccc3oc2=O)cc1	n	61	n	n	61	n	48	72	n	103
CC(=O)NC(Cc1ccccc1F)C(=O)NC1CCN(C(=O)Nc2ccc(C)cc2)CC1 (stereo not drawn)	n	n	x	n	n	n	x	x	x	x
Cc1ccc(S(=O)(=O)c2cc3c(=O)n4ccccc4nc3n(Cc3ccco3)c2=N)cc1C	x	n	x	n	40	x	n	x	x	x
Cc1ccccc1CS(=O)(=O)Cc1ccc(C(=O)NCc2ccco2)o1	n	n	x	n	n	x	x	n	n	n
CC1CN(S(=O)(=O)c2ccc(C(=O)Nc3nc(-c4cc5ccccc5o4)cs3)cc2)CC(C)O1 (stereo not drawn)	n	75	n	n	74	n	51	79	n	30
CC1CCN(c2c(NCc3ccc(C(=O)N4c5ccccc5CC4C)cc3)c(=O)c2=O)CC1 (stereo not drawn)	n	57	n	n	43	n	39	57	n	n
CCOC(=O)c1c(NC(=O)COC)sc2c1CCCC2	n	n	n	n	n	n	x	x	x	x
O=C(NCCCN1CCOCC1)C(=O)N/N=C/c1cccc2ccccc12	n	n	n	n	40	n	38	x	x	x
COc1ccc(OCC(=O)Nc2ccc3c(c2)nc(CCN2CCN(C)CC2)n3C)cc1	n	n	x	n	n	n	x	n	n	n
c1ccc(CCNc2ncnc3ccccc23)cc1	n	55	n	n	49	n	29	58	29	n
CC(C)(C)c1ccc(-n2ncc3c2CCCC3NC(=O)C2(C(N)=O)CC2)cc1 (stereo not drawn)	n	76	x	n	43	n	83	65	30	n
FC(F)Sc1ccc(NC(=S)N2CCN(c3ccccn3)CC2)cc1	n	n	x	n	n	n	x	x	x	x
Cc1cnc(NC(=O)c2cc3c(s2)CCCC3)s1	n	n	n	n	n	n	n	x	x	x
c1ccc(-c2noc(-c3ccc4ccccc4c3)n2)cc1	n	n	x	n	n	x	n	x	x	x
